Data set [1] in a line: Tmax in ICR mouse at 25 mg/kg, po administered as single dose. The class given is ADME, organism-based. To be noted: in vivo. An outline of the steps:
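SPF female ICR mice (20-25 g), 3 per group, given a single oral dose of 25 mg/kg as a suspension in 0.5% CMC. Blood drawn from the jugular vein at 0.25, 0.5, 1, 2, 4, 6, 8 and 24 h post-dose. AUC(0-inf), t1/2, Cmax and Tmax derived directly from the concentration-time data.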

The test system of data set [2] is Mycobacterium tuberculosis. In words: Antimycobacterial activity against Mycobacterium tuberculosis H37Rv incubated for 7 days by rapid direct susceptibility test. Format: functional. The conditions noted are these: 168 h. An outline of the steps: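 Two-fold dilutions of compound mixed with MTB suspension holding 4×10^-3 mg cells (H37Rv, or MDR strain resistant to ethambutol, INH and RIF) in 48-well plates. Incubation at 37 °C in a wet box. Cells in each well observed by continuous visual high-magnification system, re-read 7 days later. MIC taken as lowest concentration inhibiting visible growth.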

Data set [3] in a line: Cytotoxicity against African green monkey Vero cells after 72 hrs by MTT assay. The class given is cell-based. To be noted: chlorocebus sabaeus. A general note: Tetrazolium dyes change colour on reduction, which living cells bring about.
Data set [4] in a line: Selectivity index, ratio of CC50 for African green monkey Vero cells to MIC for Mycobacterium tuberculosis H37Rv. The conditions noted are these: read-out: Selectivity Index. The class given is toxicity. In short, it runs like this:
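SI calculated as CC50/MIC against H37Rv. Viability read by MTT, CC50 by Bliss analysis. MIC comes from the 7-day visual broth test.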

As a reminder, the Tmax is the time from dosing to the highest level. One may read the MIC as the smallest concentration in the dilution series that meets the test's criterion for growth inhibition. The CC50 is the concentration giving 50% cytotoxicity.

In brackets after ≈: the same amount, converted by molar mass.

For the compound `CCOC(=O)c1c(-c2ccc(OC)cc2)oc2ccc(OCc3cn(CCN4C(=O)/C(=N/NC(N)=S)c5cc(OC)ccc54)nn3)cc12`, in data set [1], the Tmax is 1.24 h.

Turning to `CCOC(=O)c1c(-c2ccc(O)cc2)oc2ccc(O)c(CN3CCCCC3)c12`, the Tmax in data set [1] was found to be 3.46 h.

The compound `NNC(=O)c1ccncc1` [ISONIAZID] came in with an MIC in data set [2] of 0.06 µg/mL (≈ 0.438 µM). In data set [3], this compound returned a CC50 at 72 h of 256 µM. Also, the selectivity ratio in data set [4] is 4096.

As for `CO[C@H]1/C=C/O[C@@]2(C)Oc3c(C)c(O)c4c(O)c(c(/C=N/N5CCN(C)CC5)c(O)c4c3C2=O)NC(=O)/C(C)=C\C=C\[C@H](C)[C@H](O)[C@@H](C)[C@@H](O)[C@@H](C)[C@H](OC(C)=O)[C@@H]1C` [RIFAMPIN], the CC50 at 72 h in data set [3] turned out to be 512 µM. For the same compound, the selectivity ratio in data set [4] came out at 1024.

The values are drawn from ChEMBL document CHEMBL4261608, “Design, synthesis and anti-mycobacterial activity evaluation of benzofuran-isatin hybrids” (Eur J Med Chem, 2018).
